{"source": "ChEMBL document CHEMBL1800027", "about": "“Imidazolopiperazines: hit to lead optimization of new antimalarial agents” (J Med Chem, 2011)", "key": {"[1]": {"experiment": "Cytotoxicity against human HuH7 cells", "assay_type": "cell-based", "conditions": "Huh-7 cells, read-out: TC50 (the source's name)"}, "Plasmodium falciparum [2]": {"tested_on": "Plasmodium falciparum", "experiment": "Antimalarial activity against Plasmodium falciparum 3D7 infected in human erythrocytes assessed as decrease in parasitemia after 72 hrs", "assay_type": "functional, organism-based", "conditions": "3D7, 72 h"}, "[3]": {"experiment": "Cmax in po dosed mouse", "assay_type": "ADME, organism-based", "parameters": "route oral", "conditions": "in vivo"}, "[4]": {"target": "Voltage-gated inwardly rectifying potassium channel KCNH2 (Homo sapiens, UniProt Q12809)", "sequence (Q12809 whole entry)": "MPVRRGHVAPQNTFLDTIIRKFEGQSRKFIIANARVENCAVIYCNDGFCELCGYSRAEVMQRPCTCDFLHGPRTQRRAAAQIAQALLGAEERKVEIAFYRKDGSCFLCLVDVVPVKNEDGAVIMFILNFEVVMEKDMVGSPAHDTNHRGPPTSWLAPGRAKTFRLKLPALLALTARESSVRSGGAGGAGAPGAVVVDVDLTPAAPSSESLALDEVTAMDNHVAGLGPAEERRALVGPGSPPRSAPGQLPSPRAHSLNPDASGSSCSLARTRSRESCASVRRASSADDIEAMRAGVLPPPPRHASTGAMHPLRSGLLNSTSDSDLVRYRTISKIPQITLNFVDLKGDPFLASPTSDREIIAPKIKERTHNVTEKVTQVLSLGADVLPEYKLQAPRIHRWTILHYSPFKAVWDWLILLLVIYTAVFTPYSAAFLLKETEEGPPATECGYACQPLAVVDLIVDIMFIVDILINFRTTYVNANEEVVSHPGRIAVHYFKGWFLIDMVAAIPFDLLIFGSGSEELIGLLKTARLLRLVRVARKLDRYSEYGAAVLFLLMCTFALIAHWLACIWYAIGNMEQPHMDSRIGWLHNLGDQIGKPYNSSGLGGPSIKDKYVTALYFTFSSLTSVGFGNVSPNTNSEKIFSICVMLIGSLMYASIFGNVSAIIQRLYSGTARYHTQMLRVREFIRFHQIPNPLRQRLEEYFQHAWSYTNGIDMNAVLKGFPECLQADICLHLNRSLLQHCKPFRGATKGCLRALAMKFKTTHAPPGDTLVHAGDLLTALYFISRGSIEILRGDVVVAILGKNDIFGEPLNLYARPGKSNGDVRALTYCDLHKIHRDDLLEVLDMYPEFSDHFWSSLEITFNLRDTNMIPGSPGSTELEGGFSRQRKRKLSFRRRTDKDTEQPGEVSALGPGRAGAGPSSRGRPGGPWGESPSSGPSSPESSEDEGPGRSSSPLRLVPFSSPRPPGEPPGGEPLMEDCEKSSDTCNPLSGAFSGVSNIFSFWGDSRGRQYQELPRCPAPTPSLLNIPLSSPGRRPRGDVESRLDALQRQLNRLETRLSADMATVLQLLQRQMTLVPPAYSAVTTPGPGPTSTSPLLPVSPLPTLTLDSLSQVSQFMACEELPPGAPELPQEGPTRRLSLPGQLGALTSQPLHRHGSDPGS"}, "[5]": {"experiment": "Selectivity index, ratio TC50 for human HuH7 cells to IC50 for Plasmodium falciparum", "assay_type": "functional, Huh-7"}, "Cytochrome P450 1A2": {"target": "T1, Cytochrome P450 1A2 (Homo sapiens, UniProt P05177)", "T1 sequence (P05177 whole entry)": "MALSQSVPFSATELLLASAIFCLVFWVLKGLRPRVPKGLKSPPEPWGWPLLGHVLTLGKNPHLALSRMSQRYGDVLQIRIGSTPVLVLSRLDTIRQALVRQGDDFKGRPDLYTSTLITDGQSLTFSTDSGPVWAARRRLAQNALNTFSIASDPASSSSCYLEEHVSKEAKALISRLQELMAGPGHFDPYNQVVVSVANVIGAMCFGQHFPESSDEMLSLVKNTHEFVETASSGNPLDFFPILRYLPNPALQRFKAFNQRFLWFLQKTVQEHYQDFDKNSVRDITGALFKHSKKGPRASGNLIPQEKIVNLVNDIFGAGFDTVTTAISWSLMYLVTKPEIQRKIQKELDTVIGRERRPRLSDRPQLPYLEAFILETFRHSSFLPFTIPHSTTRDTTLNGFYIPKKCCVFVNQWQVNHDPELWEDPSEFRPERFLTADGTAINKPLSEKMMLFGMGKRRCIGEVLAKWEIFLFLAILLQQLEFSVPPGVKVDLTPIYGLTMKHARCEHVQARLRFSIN", "experiment": "Inhibition of CYP 1A2", "assay_type": "ADME"}, "Cytochrome P450 2C19": {"target": "Cytochrome P450 2C19 (Homo sapiens, UniProt P33261)", "sequence (P33261 whole entry)": "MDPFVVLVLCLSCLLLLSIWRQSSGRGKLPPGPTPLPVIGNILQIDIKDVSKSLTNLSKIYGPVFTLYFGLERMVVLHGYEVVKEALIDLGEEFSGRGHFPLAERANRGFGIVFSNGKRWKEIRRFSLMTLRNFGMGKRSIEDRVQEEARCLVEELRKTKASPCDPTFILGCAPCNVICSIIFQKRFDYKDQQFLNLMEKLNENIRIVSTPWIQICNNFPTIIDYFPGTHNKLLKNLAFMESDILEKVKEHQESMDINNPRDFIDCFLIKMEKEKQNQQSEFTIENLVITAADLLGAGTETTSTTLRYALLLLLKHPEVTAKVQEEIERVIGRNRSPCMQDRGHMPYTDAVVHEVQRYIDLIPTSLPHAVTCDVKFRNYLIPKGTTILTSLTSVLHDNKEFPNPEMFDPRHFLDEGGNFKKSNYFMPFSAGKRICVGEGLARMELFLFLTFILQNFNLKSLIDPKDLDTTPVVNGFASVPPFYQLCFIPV", "experiment": "Inhibition of CYP 2C19", "assay_type": "ADME"}, "Plasmodium falciparum [6]": {"tested_on": "Plasmodium falciparum", "experiment": "Antimalarial activity against Plasmodium falciparum W2 infected in human erythrocytes assessed as decrease in parasitemia after 72 hrs", "assay_type": "functional, organism-based", "conditions": "W2, 72 h"}, "Cytochrome P450 2C9": {"target": "Cytochrome P450 2C9 (Homo sapiens, UniProt P11712)", "sequence (P11712 whole entry)": "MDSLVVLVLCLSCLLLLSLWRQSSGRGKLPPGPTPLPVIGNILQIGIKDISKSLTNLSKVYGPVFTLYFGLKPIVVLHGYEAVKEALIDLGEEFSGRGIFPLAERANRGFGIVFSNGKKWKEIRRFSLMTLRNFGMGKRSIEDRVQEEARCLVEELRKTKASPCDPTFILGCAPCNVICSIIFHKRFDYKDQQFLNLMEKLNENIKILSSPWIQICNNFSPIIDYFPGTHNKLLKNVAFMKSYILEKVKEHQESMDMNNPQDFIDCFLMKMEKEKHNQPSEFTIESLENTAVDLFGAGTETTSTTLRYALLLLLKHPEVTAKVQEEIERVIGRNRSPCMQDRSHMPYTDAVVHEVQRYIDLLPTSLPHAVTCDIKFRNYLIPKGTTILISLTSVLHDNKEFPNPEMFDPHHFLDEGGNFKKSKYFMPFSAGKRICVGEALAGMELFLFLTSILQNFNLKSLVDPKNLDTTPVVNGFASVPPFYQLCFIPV", "experiment": "Inhibition of CYP 2C9", "assay_type": "ADME"}, "[7]": {"experiment": "Selectivity index, ratio TC50 for human HeLa cells to IC50 for Plasmodium falciparum", "assay_type": "functional"}, "Cytochrome P450 2D6": {"target": "Cytochrome P450 2D6 (Homo sapiens, UniProt P10635)", "sequence (P10635 whole entry)": "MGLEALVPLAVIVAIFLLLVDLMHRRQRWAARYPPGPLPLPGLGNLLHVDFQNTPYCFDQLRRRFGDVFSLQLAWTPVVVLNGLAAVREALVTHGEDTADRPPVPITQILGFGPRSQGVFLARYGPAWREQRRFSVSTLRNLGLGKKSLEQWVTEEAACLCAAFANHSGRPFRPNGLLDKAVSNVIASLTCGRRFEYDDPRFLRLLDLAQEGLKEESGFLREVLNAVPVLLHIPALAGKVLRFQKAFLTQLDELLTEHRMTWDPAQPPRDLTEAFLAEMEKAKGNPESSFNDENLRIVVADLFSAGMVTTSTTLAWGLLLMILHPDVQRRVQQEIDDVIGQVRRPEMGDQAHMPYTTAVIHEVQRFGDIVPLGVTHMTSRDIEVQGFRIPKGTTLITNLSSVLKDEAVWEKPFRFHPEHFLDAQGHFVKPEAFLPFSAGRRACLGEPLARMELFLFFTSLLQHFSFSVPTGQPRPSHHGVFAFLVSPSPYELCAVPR", "experiment": "Inhibition of CYP 2D6", "assay_type": "ADME"}, "[8]": {"experiment": "Aqueous solubility of the compound at pH 6.8", "assay_type": "physicochemical", "conditions": "buffer"}, "Cytochrome P450 3A4": {"target": "Cytochrome P450 3A4 (Homo sapiens, UniProt P08684)", "sequence (P08684 whole entry)": "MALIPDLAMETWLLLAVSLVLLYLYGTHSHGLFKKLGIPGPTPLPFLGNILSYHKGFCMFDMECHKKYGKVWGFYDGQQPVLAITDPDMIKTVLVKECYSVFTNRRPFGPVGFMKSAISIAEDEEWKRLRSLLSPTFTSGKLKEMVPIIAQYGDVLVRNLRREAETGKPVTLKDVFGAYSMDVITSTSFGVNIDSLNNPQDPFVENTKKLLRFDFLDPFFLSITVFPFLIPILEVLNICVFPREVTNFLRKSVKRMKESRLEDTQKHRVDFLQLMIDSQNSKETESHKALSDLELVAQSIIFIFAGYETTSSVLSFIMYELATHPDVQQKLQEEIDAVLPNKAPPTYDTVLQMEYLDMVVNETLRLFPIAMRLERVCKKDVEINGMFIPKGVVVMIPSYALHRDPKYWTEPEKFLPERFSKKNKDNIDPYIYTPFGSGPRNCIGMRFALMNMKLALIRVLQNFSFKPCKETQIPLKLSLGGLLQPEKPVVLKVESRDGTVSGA", "experiment": "Inhibition of CYP 3A4", "assay_type": "ADME"}, "[9]": {"experiment": "Oral bioavailability in male BALB/c mouse at 20 mg/kg by LC/MS/MS analysis", "assay_type": "ADME, organism-based", "conditions": "in vivo", "how_it_was_run": "(§1)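 Male Balb/c mice, n = 3 per group, given 20 mg/kg orally at 8 mL/kg. Vehicle 2.5 mg/mL in 75% PEG300/25% DSW, filtered. Six serial retro-orbital blood samples up to 24 h, heparinized plasma. Plasma extracted with acetonitrile/methanol (3:1) plus internal standard; LC/MS/MS quantitation by positive ESI MRM. Noncompartmental analysis; values normalized to 30 mg/kg. F = (AUCpo·dose iv)/(AUCiv·dose po).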"}, "Mus musculus [10]": {"tested_on": "Mus musculus", "experiment": "AUC (0 to infinity) in male BALB/c mouse at 20 mg/kg, po by LC/MS/MS analysis", "assay_type": "ADME, organism-based, Plasma", "parameters": "time infinity, dose 20 mg/kg, route oral", "conditions": "in vivo", "how_it_was_run": "as §1"}, "Rattus norvegicus": {"tested_on": "Rattus norvegicus", "experiment": "Toxicity in rat assessed as adverse effect at 500 mg/kg", "assay_type": "organism-based", "parameters": "dose 500 mg/kg", "conditions": "in vivo"}, "Mus musculus [11]": {"tested_on": "Mus musculus", "experiment": "Cmax in male BALB/c mouse at 20 mg/kg, po by LC/MS/MS analysis", "assay_type": "ADME, organism-based", "parameters": "dose 20 mg/kg, route oral", "conditions": "in vivo", "how_it_was_run": "as §1"}, "[12]": {"experiment": "AUC (0 to infinity) in male BALB/c mouse at 5 mg/kg, iv by LC/MS/MS analysis", "assay_type": "ADME, organism-based", "parameters": "time infinity, dose 5 mg/kg, route intravenous", "conditions": "plasma", "how_it_was_run": "(§2)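 Male Balb/c mice, n = 3 per group, dosed iv via lateral tail vein at 5 mg/kg and 2 mL/kg. Vehicle 2.5 mg/mL in 75% PEG300/25% DSW, filtered. Six serial retro-orbital blood samples up to 24 h, heparinized plasma. Plasma extracted with acetonitrile/methanol (3:1) plus internal standard for LC/MS/MS (positive ESI, MRM). Noncompartmental analysis.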"}, "[13]": {"experiment": "Half-life in male BALB/c mouse at 5 mg/kg, iv by LC/MS/MS analysis", "assay_type": "ADME, organism-based", "parameters": "dose 5 mg/kg, route intravenous", "conditions": "in vivo", "how_it_was_run": "as §2"}, "Plasmodium berghei [14]": {"tested_on": "Plasmodium berghei", "experiment": "Antimalarial activity against GFP-tagged Plasmodium berghei ANKA infected in NMRI mouse assessed as mouse survival at 30 mg/kg, po administered as single dose 24 hrs post infection measured 72 hrs post infection"}, "[15]": {"experiment": "Volume of distribution in male BALB/c mouse at 5 mg/kg, iv by LC/MS/MS analysis", "assay_type": "ADME, organism-based", "parameters": "dose 5 mg/kg, route intravenous", "conditions": "in vivo", "how_it_was_run": "as §2"}, "[16]": {"experiment": "Clearance in male BALB/c mouse at 5 mg/kg, iv by LC/MS/MS analysis", "assay_type": "ADME, organism-based", "parameters": "dose 5 mg/kg, route intravenous", "conditions": "in vivo", "how_it_was_run": "as §2"}, "[17]": {"experiment": "Cytotoxicity against human 293T cells", "assay_type": "cell-based", "conditions": "HEK-293T cells, read-out: TC50 (the source's name)"}, "[18]": {"experiment": "Cytotoxicity against human Hep2 cells", "assay_type": "cell-based", "conditions": "HEp-2 cells, read-out: TC50 (the source's name)"}, "[19]": {"experiment": "Tmax in male BALB/c mouse at 20 mg/kg, po by LC/MS/MS analysis", "assay_type": "ADME, organism-based", "parameters": "dose 20 mg/kg, route oral", "conditions": "in vivo", "how_it_was_run": "as §1"}, "Plasmodium berghei [20]": {"tested_on": "Plasmodium berghei", "experiment": "Antimalarial activity against GFP-tagged Plasmodium berghei ANKA infected in NMRI mouse assessed as reduction in parasitemia at 30 mg/kg, po QD administered 24 hrs post infection for 3 days measured on day 4 post infection", "assay_type": "functional", "parameters": "scale not given: the % may be the effect or the level left"}, "[21]": {"conditions": "pampa"}, "in vitro [22]": {"experiment": "in vitro", "conditions": "human, Caco-2"}, "[23]": {"experiment": "Cytotoxicity against human HeLa cells", "assay_type": "cell-based", "conditions": "read-out: TC50 (the source's name)"}, "[24]": {"experiment": "Half life in male BALB/c mouse at 20 mg/kg, po by LC/MS/MS analysis", "assay_type": "ADME, organism-based", "parameters": "dose 20 mg/kg, route oral", "conditions": "in vivo", "how_it_was_run": "as §1"}, "[25]": {"experiment": "Cytotoxicity against Cricetulus griseus CHO cells", "assay_type": "cell-based", "conditions": "chinese hamster, read-out: TC50 (the source's name)"}, "in vitro [26]": {"experiment": "in vitro", "conditions": "human, Caco-2", "remark": "listed apart in the source"}, "[27]": {"experiment": "Cytotoxicity against mouse BAF3 cells", "assay_type": "cell-based", "conditions": "read-out: TC50 (the source's name)"}, "Plasmodium berghei [28]": {"tested_on": "Plasmodium berghei", "experiment": "Antimalarial activity against GFP-tagged Plasmodium berghei ANKA infected in NMRI mouse assessed as mouse survival at 30 mg/kg, po QD administered 24 hrs post infection for 3 days measured on day 30 post infection", "assay_type": "functional"}}, "note": "pIC50: −log10 of the molar value."}
{"smiles": "NCC(=O)N1CCn2c(nc(-c3ccccc3)c2Nc2ccc3c(c2)OCO3)C1", "values": [{"measurement": "CC50", "setting": "[1]", "result": "> 10", "unit": "µM"}, {"measurement": "pIC50", "setting": "Plasmodium falciparum [2]", "result": 7.20}, {"measurement": "Cmax", "setting": "[3]", "result": 320, "unit": "nM"}, {"measurement": "pIC50", "setting": "[4]", "result": 4.72}, {"measurement": "Selectivity Index", "setting": "[5]", "result": ">20"}, {"measurement": "pIC50", "setting": "Cytochrome P450 1A2", "result": "< 5.00"}, {"measurement": "pIC50", "setting": "Cytochrome P450 2C19", "result": "< 5.00"}, {"measurement": "pIC50", "setting": "Plasmodium falciparum [6]", "result": 7.01}, {"measurement": "pIC50", "setting": "Cytochrome P450 2C9", "result": "< 5.00"}, {"measurement": "Selectivity Index", "setting": "[7]", "result": ">20"}, {"measurement": "pIC50", "setting": "Cytochrome P450 2D6", "result": "< 5.00"}, {"measurement": "solubility", "setting": "[8]", "result": "> 175", "unit": "µM"}, {"measurement": "pIC50", "setting": "Cytochrome P450 3A4", "result": "< 5.00"}]}
{"smiles": "CC(C)(N)C(=O)N1CCn2c(nc(-c3ccc(F)cc3)c2Nc2ccc(F)cc2)C1", "values": [{"measurement": "bioavailability", "setting": "[9]", "result": 87, "unit": "%"}, {"measurement": "CC50", "setting": "[1]", "result": "> 12", "unit": "µM"}, {"measurement": "AUC", "setting": "Mus musculus [10]", "result": 17.894, "unit": "µM·h"}, {"measurement": "pIC50", "setting": "Plasmodium falciparum [2]", "result": 7.70}, {"measurement": "Activity", "setting": "Rattus norvegicus", "result": "Non-toxic"}, {"measurement": "Cmax", "setting": "Mus musculus [11]", "result": 1800, "unit": "nM"}, {"measurement": "AUC(0-inf)", "setting": "[12]", "result": 3.44, "unit": "µM·h"}, {"measurement": "half-life", "setting": "[13]", "result": 6.2, "unit": "h"}, {"measurement": "Survival", "setting": "Plasmodium berghei [14]", "result": 7.7, "unit": "days"}, {"measurement": "Vd", "setting": "[15]", "result": 23.7, "unit": "L/kg"}, {"measurement": "clearance", "setting": "[16]", "result": 60, "unit": "mL/min/kg"}, {"measurement": "CC50", "setting": "[17]", "result": "> 12", "unit": "µM"}, {"measurement": "CC50", "setting": "[18]", "result": "> 12", "unit": "µM"}, {"measurement": "pIC50", "setting": "Cytochrome P450 1A2", "result": "< 5.05"}, {"measurement": "pIC50", "setting": "Cytochrome P450 2C19", "result": "< 5.05"}, {"measurement": "Tmax", "setting": "[19]", "result": 1.67, "unit": "h"}, {"measurement": "Activity", "setting": "Plasmodium berghei [20]", "result": 99.6, "unit": "%"}, {"measurement": "permeability", "setting": "[21]", "result": 81, "unit": "%"}, {"measurement": "pIC50", "setting": "Plasmodium falciparum [6]", "result": 7.60}, {"measurement": "Papp B→A", "setting": "in vitro [22]", "result": 8.38, "unit": "×10⁻⁶ cm/s"}, {"measurement": "pIC50", "setting": "Cytochrome P450 2C9", "result": "< 5.05"}, {"measurement": "CC50", "setting": "[23]", "result": "> 12", "unit": "µM"}, {"measurement": "half-life", "setting": "[24]", "result": 9, "unit": "h"}, {"measurement": "pIC50", "setting": "Cytochrome P450 2D6", "result": "< 5.05"}, {"measurement": "CC50", "setting": "[25]", "result": "> 12", "unit": "µM"}, {"measurement": "Papp A→B", "setting": "in vitro [26]", "result": 3.05, "unit": "×10⁻⁶ cm/s"}, {"measurement": "CC50", "setting": "[27]", "result": "> 12", "unit": "µM"}, {"measurement": "pIC50", "setting": "Cytochrome P450 3A4", "result": "< 5.05"}, {"measurement": "Survival", "setting": "Plasmodium berghei [28]", "result": 14, "unit": "days"}]}
